Published values collected from several papers.
Compare with care: the assays were run in different laboratories.
Matrix: plasma

NC(=S)NN=Cc1ncccc1N  half-life (human; oral; 150 mg): 1.5 h
CC(C)n1c(Nc2cccnc2)nc2cnc(Nc3ccc(N4CCN(C)CC4)cc3)nc21  half-life (male human; oral; 150 mg; single dose): 36 h
Cc1ccc(C(=O)Nc2ccc(CN3CCN(C)CC3)c(C(F)(F)F)c2)cc1C#Cc1cnc2[nH]ncc2c1  half-life (human; oral; 40 mg; single dose, healthy volunteers): 26.1 h
Cn1cc(Nc2nc(N)nc(-c3cccc(-n4ccc5cc(C6CC6)cc(F)c5c4=O)c3CO)n2)cn1  half-life (human; oral; 300 mg; single dose, fasted, suspension): 9 h
COc1ccc([C@@H](O)c2cc(-c3ncnc4cc(N5CCOCC5)ccc34)c(F)cc2Cl)nn1  half-life (human; oral; 200 mg; single dose, patients): 3.94 h
Cc1ccc(NC(=O)c2ccc(CN3CCN(C)CC3)cc2)cc1Nc1nccc(-c2cncc(-c3oncc3C)c2)n1  half-life (human; oral; 200 mg/day; multiple doses, steady state, healthy volunteers): 23.3 h
CNC(=O)n1ccc2cc(Oc3ccnc(NC(=O)c4ccc(C5CCN(CCO)CC5)cc4)c3)c(OCCOC)cc21  half-life (human; oral; 35 mg; single dose, fed, healthy volunteers): 28.3 h
CC[C@H](C)CCCCC(=O)N[C@@H](CCN)C(=O)N[C@H](C(=O)N[C@@H](CCN)C(=O)N[C@H]1CCNC(=O)[C@H]([C@@H](C)O)NC(=O)[C@H](CCN)NC(=O)[C@H](CCN)NC(=O)[C@H](CC(C)C)NC(=O)[C@@H](Cc2ccccc2)NC(=O)[C@H](CCN)NC1=O)[C@@H](C)O  half-life (human; intravenous; 0.75 mg/kg; single dose, infusion): 5.44 h
NS(=O)(=O)OC[C@@H]1C[C@@H](n2ccc3c(N[C@H]4CCc5ccccc54)ncnc32)C[C@@H]1O  half-life (human; intravenous; 20 mg/m²; patients): 5.1 h
